# Compound activity deposited in PubChem by The Scripps Research Institute Molecular Screening Center.
# An excerpt weighted towards active compounds, which were near 3% of everything screened.
# M4 ag: CHRM4 agonism in calcium assay; P08173; CHO-K1 hM4/Gqi5, Fluo-8 calcium fluorescence; vehicle 0%, full acetylcholine response 100%; activation, % at 3 µM; hit rate 0.14% among 360,000;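 active = activation above the run mean over all test wells plus 3 SD, cut at about 32% in these data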;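 also: peak over basal fluorescence ratio per well then scaled between controls; 0% = DMSO wells and 100% = acetylcholine at EC100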
# Target sequence (P08173 whole entry, looked up): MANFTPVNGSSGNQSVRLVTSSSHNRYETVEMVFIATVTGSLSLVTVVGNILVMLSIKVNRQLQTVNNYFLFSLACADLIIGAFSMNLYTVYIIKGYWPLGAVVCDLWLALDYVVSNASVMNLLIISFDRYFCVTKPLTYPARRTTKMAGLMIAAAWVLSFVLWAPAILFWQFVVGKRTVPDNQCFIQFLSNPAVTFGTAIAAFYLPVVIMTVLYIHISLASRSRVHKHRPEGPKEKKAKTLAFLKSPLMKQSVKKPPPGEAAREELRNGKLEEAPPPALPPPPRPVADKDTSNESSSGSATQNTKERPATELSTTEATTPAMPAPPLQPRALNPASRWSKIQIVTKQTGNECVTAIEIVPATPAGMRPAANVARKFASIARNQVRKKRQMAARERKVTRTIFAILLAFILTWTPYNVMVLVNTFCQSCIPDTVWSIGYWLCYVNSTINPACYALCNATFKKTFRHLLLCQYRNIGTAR
# TAAR1 agonist: agonists of human TAAR1; Q96RJ0; CHO RD-HGA16 TAAR1, Fluo-8 calcium fluorescence; vehicle wells 0%, saturating PEA agonist 100%; activation, % at 3 µM; hit rate 0.99% among 360,000; AID 624467;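 active = activation above the mean activation of all test compounds in the run plus 3 SD, cut at about 38% in these data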
#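 Test system: RD-HGA16 (CHO) cells co-expressing Gα16 and hTAAR1 / Benchmarks: DMSO vehicle as 0%, PEA at EC100 as 100% / Repeats: no replicates (n 1) / Measure: % activation from peak over basal fluorescence ratio, DMSO-to-PEA scaled / Timing: 17-24 h plating, Fluo-8 75 min 37 °C, 30 min RT / Technique: kinetic Fluo-8 calcium fluorescence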
# CHRM4 PAM: CHRM4 positive allosteric modulation; P08173; CHO-K1 hM4/Gqi5, Fluo-8 calcium fluorescence, ACh EC20; 0% = ACh EC20, 100% = maximal ACh; activation, % at 3 µM; hit rate 0.4% among 360,000; AID 624126;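 active = activation above its plate's cutoff, the mean activation of sample wells plus 3 SD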
# CHRM4 antagonist: blocks acetylcholine activation of human M4 receptor | AID 624125 | CHO-hM4 cells, ACh EC80, Fluo-8 calcium fluorescence | inhibition, % at 3 µM | hit rate 0.73% among 360,000;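 active = inhibition above its plate's cutoff, the mean inhibition of sample wells plus 3 SD, cut at about 27% in these data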;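 also: 0% = acetylcholine EC80 with DMSO and 100% = DMSO without agonist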
# TAAR1 antag: human TAAR1 antagonism; CHO RD-HGA16 TAAR1, Fluo-8 calcium fluorescence, antagonist; inhibition, % at 3 µM; hit rate 1.5% among 360,000; AID 624466;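 active = inhibition above a per-plate cutoff, the mean inhibition of test compounds on that plate plus 3 SD, cut at about 49% in these data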;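 also: 0% = DMSO plus EC80 beta-PEA response and 100% = DMSO alone without agonist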
#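 System: RD-HGA16 CHO cells with stable hTAAR1 and Gα16 | Probe or stimulus: EC80 β-phenethylamine stimulus | Dosing: 3 µM, single point | Times: Dye loading 75 min at 37 °C, then 30 min room temperature | Measured by: Fluo-8 calcium-sensitive fluorescence | Read-out basis: % inhibition of agonist calcium response | Replicates: n of 1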
# Starred values were filed as active, the others as inactive; . = no result shown.
SMILES,M4 ag,TAAR1 agonist,CHRM4 PAM,CHRM4 antagonist,TAAR1 antag
CC(=O)n1cc([C@H]2C=C(C(=O)N3CCN(Cc4ccc5c(c4)OCO5)CC3)O[C@@H](OCc3ccc(CO)cc3)C2)c2ccccc21,22,16,-16,8,67*
COc1ccc(CN2C(=O)[C@H]3Cc4c([nH]c5ccccc45)C(C)(C)N3C2=O)cc1,16,18,-6,10,56*
NC(=O)NCCc1ccccc1,3,3,16,-2,3
COCCN1C(=O)[C@H]2C[C@@]13O[C@H](c1ccc(C(F)(F)F)cc1)N=C3C[C@H](c1ccccc1)[C@H]2C,.,-2,.,.,-34
C[C@@H]1Cn2cnc(C(=O)N3CCN(C(=O)OC(C)(C)C)CC3)c2C(=O)N1,.,1,.,.,-10
Cc1ccc(/C=C2/NC(=O)N(Cc3ccccc3)C2=O)s1,9,40*,-16,6,35
CN(C)CCC[C@@]1(c2ccc(F)cc2)OCc2cc(C#N)ccc21,4,5,-17,30*,-26
NC(c1csc(Nc2nncc3ccccc23)n1)C1CCCCC1 (configuration not stated),25,36,-6,12,9
O=C1C(Oc2ccc(Cl)cc2)C(c2ccc3c(c2)OCO3)N1CC1CCCO1 (configuration not stated),13,14,-8,2,50*
Cc1ccc(NC(=O)CSc2nc3cc(C(=O)NCC4CCCO4)ccc3c(=O)n2CC2CCCO2)cc1 (configuration not stated),3,2,2,-9,-15
CCOC(=O)C(=O)Nc1ccc(OC)c(Cl)c1,2,1,23*,-3,-17
CCOC(=O)c1ccc(NC(=S)NCc2ccc(F)cc2)cc1,20,9,-18,10,-7
O=C1c2cccc3c([N+](=O)[O-])ccc(c23)C(=O)N1c1nccs1,-2,-3,-12,36*,45
CN1CCN(C(=S)NC(=O)c2ccc(Cl)cc2)CC1,1,1,23*,-16,11
O=C(NNc1c2ccccc2nc2ccccc12)c1ccccc1O,17,10,-11,0,54*
Cc1n[nH]c(=O)nc1NCc1ccccc1,1,5,19,9,8
CC(C)(C#CC(O)(c1ccccc1)c1ccccc1)N1CCCCC1,1,1,-16,47*,-16
Cc1ccc(C)c(-c2cc(C(=O)NCc3cccs3)c3ccccc3n2)c1,8,4,-7,7,49*
O=C1Cn2nnc(-c3ccccc3)c2C2c3cc(Br)ccc3CCN12 (configuration not stated),.,2,.,.,-8
O=C(CSc1nnc(C2CC2)n1C1CC1)N1CCN(c2ccc(O)cc2)CC1,0,2,4,-3,1
OC(c1ccccc1)(c1ccccc1)C1CCN(CCCOc2ccc(-c3cncnc3)cc2)CC1,.,29,.,.,18
Cc1ccc(C(C)C)c(OCCn2c(=O)oc3ccccc32)c1,-2,13,-8,24,72*
CC(C)(C)c1ccc(CC(=O)N2CCC2(C)C(=O)Nc2cnc3ccccc3c2)cc1 (configuration not stated),19,2,-12,23,53*
Cc1c(-c2ccccc2)oc2c(C(=O)OCC(=O)Nc3ccc(C(N)=O)cc3)cccc2c1=O,2,-1,-2,1,7
CCOC(=O)c1ccc(NC(=O)N2CCc3ccccc32)cc1,6,6,-3,4,9
SMILES,M4 ag,TAAR1 agonist,CHRM4 PAM,CHRM4 antagonist,TAAR1 antag
CCNC(=S)NNC(=O)C(c1ccccc1)c1ccccc1,0,9,11,-3,8
Cc1ccccc1S(=O)(=O)Cc1ccc(C(=O)NC2CCCCCC2)o1,4,1,15*,9,-11
O=C(CSc1nnc2ccccn12)NNC(=O)c1ccccc1F,2,2,8,-7,-17
COc1ccc(CCN2C(=O)C(Oc3ccccc3)C2c2ccc3c(c2)OCO3)cc1 (configuration not stated),5,12,6,-25,31
CCC1=C(NCc2ccccc2)COC1=O,1,2,9,-5,-9
CCN(CC)CC(=O)N1c2ccccc2Sc2ccc(Cl)cc21,0,2,-18,85*,-2
COc1ccc(Nc2nnc(-c3ccc4c(c3)OCO4)o2)cc1,.,3,.,.,2
O=C(COC(=O)c1cc(=O)[nH]c2ccc(Br)cc12)c1ccccc1,2,41*,10,-8,26
O=C(NNc1c2ccccc2nc2ccccc12)c1ccccc1Cl,4,2,-9,6,-10
COc1cccc(-c2cccc3c2NC(=O)C3(C)Cc2ccccc2F)c1 (configuration not stated),0,3,3,-12,-2
C/C(CS(=O)(=O)c1ccc(Cl)c(Cl)c1)=N/NC(N)=S,3,2,-1,-5,1
O=C(Nc1ccccc1)c1ccc(CN2CCc3ccccc3C2)cc1,2,0,-5,-1,16
CC(=O)c1ccc(NC(=O)Nc2ccc3c(c2)N(C)C(=O)CS3)cc1,23,44*,-17,13,76*
Cc1ccc(CCNC(=O)c2nc(CS(=O)(=O)c3ccc(Cl)cc3)no2)cc1,20,5,-15,10,57*
Cc1ccc(/C=C2\CCC3=C2OC(N)=C(C#N)C3c2ccc(C)cc2)cc1 (configuration not stated),15,.,1,30*,.
COc1cccc(CN2CCC2(C)C(=O)Nc2ccc3c(c2)CCN3C(C)=O)c1F (configuration not stated),9,3,0,-3,26
Oc1ccc(C[C@@H]2CNCCN2CCc2cc(C(F)(F)F)cc(C(F)(F)F)c2)cc1,6,36,25*,15,-7
COc1ccc(-c2c[n+](CC(=O)OC3CC(C)CCC3C(C)C)c3n2CCC3)cc1 (configuration not stated),1,3,-24,34*,1
CNC(=O)C1CCC(=O)N1Cc1c[nH]c2ccccc12 (configuration not stated),0,1,16,5,4
CCOC(=O)Nc1ccc2c(c1)N(C(=O)C(C)N1CCCC1)c1ccccc1CC2 (configuration not stated),1,.,-16,60*,.
